Results from ChEMBL document CHEMBL3399938, “Chemopreventive flavonoids from Millettia pulchra Kurz var-laxior (Dunn) Z.Wei (Yulangsan) function as Michael reaction acceptors” (Bioorg Med Chem Lett, 2015).

What was measured:
[1] = target: NAD(P)H dehydrogenase [quinone] 1 (Mus musculus) (UniProt Q64669); assay: Induction of NQO1 activity in mouse Hepa-1c1c7 cells assessed as induction ratio at 10 uM […] by NADPH-dependent MTT assay relative to control; assay type: cell-based
[2] = Cytotoxicity against mouse Hepa-1c1c7 cells assessed as cell viability at 10 uM […]; assay type: functional; details: read-out: Activity
Procedure, shortened: (§1)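 Hepa 1c1c7 cells were seeded at 1 × 10^4 cells/mL in α-MEM with 10% FBS and 0.1% penicillin–streptomycin, then grown 24 h at 37 °C in 5% CO2. Medium was replaced with fresh medium containing sample for another 24 h. Cells were then stained with 0.2% crystal violet in 2% ethanol for 10 min, washed and dried. Bound dye was dissolved in 0.5% SDS in 50% ethanol and read at 595 nm.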

[3] = target: NAD(P)H dehydrogenase [quinone] 1 (Mus musculus) (UniProt Q64669); assay: Induction of NQO1 activity in mouse Hepa-1c1c7 cells assessed as induction ratio at 20 uM after 48 hr by NADPH-dependent MTT assay relative to control; assay type: cell-based
Procedure, shortened: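 Hepa 1c1c7 cells were seeded at 1 × 10^4 cells/mL in α-MEM with 10% FBS, grown 24 h (5% CO2, 37 °C), then exposed to sample for 24 h. Lysis used 0.8% digitonin in 2 mM EDTA (pH 7.8) for 10 min at 37 °C. A menadione/NADP/glucose-6-phosphate dehydrogenase mix with 0.72 mM MTT was added, then read at 590 nm after 3 min shaking. IR = NQO1 activity of sample-treated over DMSO-treated cells; mean ± SE of three independent experiments.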

[4] = Cytotoxicity against mouse Hepa-1c1c7 cells assessed as cell viability at 20 uM […]; assay type: functional; details: read-out: Activity; procedure, shortened: as §1
[5] = Retention time of the compound by UPLC analysis; assay type: physicochemical; details: in the assay text read “preparative reverse-phase HPLC” for “UPLC”

NAD(P)H dehydrogenase [quinone] 1 (Mus musculus), sequence (Q64669 whole entry): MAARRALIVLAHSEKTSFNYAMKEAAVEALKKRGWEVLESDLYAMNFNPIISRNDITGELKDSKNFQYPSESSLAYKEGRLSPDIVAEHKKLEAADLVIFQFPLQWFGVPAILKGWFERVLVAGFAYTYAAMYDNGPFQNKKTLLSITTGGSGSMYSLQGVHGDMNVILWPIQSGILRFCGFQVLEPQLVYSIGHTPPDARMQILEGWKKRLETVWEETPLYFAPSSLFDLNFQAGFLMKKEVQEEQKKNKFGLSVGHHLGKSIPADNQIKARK

| Ratio [1] | Ratio [3] | Retention_time [5] | SMILES | viability at 10 µM [2] | viability at 20 µM [4] |
| --- | --- | --- | --- | --- | --- |
| 2.17 |  |  | O=c1cc(-c2ccc(Br)cc2)oc2ccccc12 | 109% |  |
|  | 1.54 |  | CC1(C)C=Cc2c(ccc3c2OC(c2ccccc2)CC3=O)O1 (centres undefined) |  | 114% |
|  | 1.7 |  | CC1(C)C=Cc2c(ccc(C(=O)/C=C/c3ccccc3)c2O)O1 [LONCHOCARPIN] |  | 84% |
|  | 2.14 | 131 min | COc1cc2c(c(O)c1C(=O)/C=C/c1ccccc1)C=CC(C)(C)O2 |  | 83% |
|  | 1.9 |  | COc1c(C(=O)/C=C(\O)c2ccccc2)ccc2c1C=CC(C)(C)O2 |  | 77% |
|  | 2.07 |  | COc1c(C(=O)C[C@@H](OC)c2ccccc2)ccc2occc12 |  | 92% |
|  | 2.01 |  | COc1c(C(=O)/C=C/c2ccccc2)ccc2occc12 |  | 81% |
|  | 2.02 |  | COc1cc2c(c3oc(-c4ccccc4)cc(=O)c13)C=CC(C)(C)O2 [CANDIDIN] |  | 79% |
|  | 1.6 |  | CC1(C)C=Cc2c(ccc3c(=O)cc(-c4ccccc4)oc23)O1 |  | 99% |
|  | 1.67 |  | O=c1c2c(oc3c1ccc1occc13)-c1ccccc1OC2 |  | 97% |
|  | 1.69 |  | COc1c(C(=O)/C=C(\O)c2ccccc2)ccc2occc12 [PONGAMOL] |  | 78% |
|  | 1.57 |  | COc1c(-c2ccccc2)oc2c(ccc3occc32)c1=O [KARANJIN] |  | 100% |
|  | 2.14 |  | CC1(C)C=Cc2c(c(O)cc3c(=O)cc(-c4ccccc4)oc23)O1 |  | 71% |
|  | 1.4 |  | COc1cc2c(=O)cc(-c3ccccc3)oc2c2c1OC(C)(C)C=C2 |  | 106% |
|  | 1.75 | 58 min | O=C(/C=C/c1ccccc1)c1ccc2occc2c1O |  | 90% |

| SMILES | Ratio [1] | Ratio [3] | Retention_time [5] | viability at 10 µM [2] | viability at 20 µM [4] |
| --- | --- | --- | --- | --- | --- |
| O=c1cc(-c2ccccc2)oc2c1ccc1occc12 [LANCEOLATIN B] |  | 1.64 |  |  | 100% |
